Holding throughout (format): functional
The species entered for one experiment is Cavia porcellus. Briefly: Dose that protects 50% of guinea pig from collapse was determined in guinea pig anaphylaxis assay. The note with it: read-out: PD50. The method in brief:
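Guinea pigs dosed by gavage (10 mL/kg) with compound in 0.5% Tween 80/water; reference theophylline 100 mg/kg po. At 1–24 h, exposed in chamber to aerosolized 1% (w/v) egg albumin at 10 L air/min for up to 5 min; protected if no collapse within 5 min. PD50 by Litchfield and Wilcoxon.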

Experiment [1] relates to Rattus norvegicus. Briefly: Percent change in volume of foot edema of test compound to that of positive control was determined at a dose of 31.6 mg/kg in rat; -78/-78.
Experiment [2] has as its system Rattus norvegicus. Kind of experiment: Percent change in volume of foot edema of test compound to that of positive control was determined at a dose of 10 mg/kg in rat; -48/-68.
Experiment [3] has as its system Rattus norvegicus. Briefly: Percent change in volume of foot edema of test compound to that of positive control was determined at a dose of 3.16 mg/kg in rat; -13/-68.
Experiment [4] relates to Rattus norvegicus. Kind of experiment: Percent change in volume of foot edema of test compound to that of positive control was determined at a dose of 10 mg/kg in rat; -2/-65.
Experiment [5] concerns Rattus norvegicus. Briefly: Percent change in volume of foot edema of test compound to that of positive control was determined at a dose of 31.6 mg/kg in rat; -59/-83.
The test system of experiment [6] is Rattus norvegicus. Briefly: Percent change in volume of foot edema of test compound to that of positive control was determined at a dose of 31.6 mg/kg in rat; -85/-78.
The test system of experiment [7] is Rattus norvegicus. Kind of experiment: Percent change in volume of foot edema of test compound to that of positive control was determined at a dose of 10 mg/kg in rat; +22/-73.

ED50 and PFA data for three compounds are collected here from ChEMBL document CHEMBL1124808, “The synthesis and antiallergy activity of 1-(aryloxy)-4-(4-arylpiperazinyl)-2-butanol derivatives” (1990).

The structures appear in SMILES notation.

For `Cl.Cl.OC(CCN1CCN(c2ccccn2)CC1)COc1ccc(Cl)cc1` (stereo not drawn), the ED50 in the experiment filed under Cavia porcellus amounted to 10.2 mg/kg. The PFA in the experiment with Rattus norvegicus [1] was -78; in the experiment with Rattus norvegicus [2], -48; in the experiment with Rattus norvegicus [3], -13.
Consider `OC(CCN1CCN(c2ccc(Br)cc2)CC1)COc1ccccc1` (stereo not drawn), for which the values for the PFA in the experiment on Rattus norvegicus [4] and with Rattus norvegicus [5] were -2 and -59, respectively.
Turning to `OC(CCN1CCN(c2cccc(Cl)c2)CC1)COc1ccccc1` (stereo not drawn), the figures for the PFA with Rattus norvegicus [6] and with Rattus norvegicus [7] were -85 and 22, respectively.
